Results gathered from unrelated publications.
Each line is one published result; the experiments were not run side by side.
ACHE: Acetylcholinesterase (ACHE, Homo sapiens, UniProt P22303)
FABP4: Fatty acid-binding protein, adipocyte (FABP4, Homo sapiens, UniProt P15090)
Sialidase-2: Sialidase-2 (Homo sapiens, UniProt Q9Y3R4)

CC(C)c1cc2c(c(O)c1O)[C@@]13CCCC(C)(C)[C@@H]1[C@H](OC3=O)[C@H]2O has a Ki of 0.23 nM (ACHE; enzyme activity, inhibitor).
O=c1cc(CSc2ccc(N=Cc3ccc(Br)cc3)cc2)occ1O has a Ki of 907 nM (ACHE; enzyme activity, inhibitor).
Cc1c(-c2cccnc2)c2ccccc2n1CCCCC(=O)O gave a Kd of 3260 nM (FABP4; ligand displacement, fluorescence).
CC(C)c1cc2c(c(O)c1O)[C@@]1(C(=O)O)CCCC(C)(C)[C@@H]1CC2 has a Ki of 0.58 nM (ACHE; enzyme activity, inhibitor).
Cc1cn([C@H]2[C@H]([C@H](O)[C@H](O)CO)OC(C(=O)O)=C[C@@H]2O)nn1 has an IC50 of 80000 nM (Sialidase-2; enzyme activity, inhibitor).
With CC(=O)c1c(C)c2cnc(Nc3ccc(C4CCN(CCS(C)(=O)=O)CC4)cn3)nc2n(C2CCCC2)c1=O the IC50 was greater than 10000 nM (Cytochrome P450 2C8 (CYP2C8, Homo sapiens, UniProt P10632); enzyme activity, inhibitor; human, liver microsomes).
Cn1c(=O)n(CCCCN2CCC3(CC2)OCc2ccccc23)c2ccccc21 has a Ki of 232 nM (Transporter (Slc6a2, Rattus norvegicus, UniProt Q63380); ligand displacement, radioligand; cell membranes).
The Ki of CCCCOP(=O)(O)C(C)=O is reported as 3000 nM (1-deoxy-D-xylulose-5-phosphate synthase (dxs, Escherichia coli, UniProt P77488); enzyme activity, inhibitor).
CC(C)(C)CN[C@H]1[C@H]([C@H](O)[C@H](O)CO)OC(C(=O)O)=C[C@@H]1O gave an IC50 of 120000 nM (Sialidase-2; enzyme activity, inhibitor).
O=C(O)C(F)(F)C(F)(F)C(F)(F)C(F)(F)C(F)(F)C(F)(F)C(F)(F)C(F)(F)C(F)(F)F has a Ki of 1350 nM (FABP4; ligand displacement, fluorescence).
CC1=C(CO)C(=O)O[C@@H]([C@@H](C)[C@H]2CC[C@H]3[C@@H]4C[C@H]5O[C@]56[C@@H](O)C=CC(=O)[C@]6(C)[C@H]4CC[C@]23C)C1 gave a Kd of 90400 nM (Importin subunit beta-1 (KPNB1, Homo sapiens, UniProt Q14974, C158A); binding, MST).
The Ki of O=C(O)C(F)(F)C(F)(F)C(F)(F)C(F)(F)C(F)(F)C(F)(F)C(F)(F)F is reported as 1820 nM (FABP4; ligand displacement, fluorescence).
The IC50 of Cc1ccccc1C=Nc1ccc(SCc2cc(=O)c(O)co2)cc1 is reported as 5300 nM (ACHE; enzyme activity, inhibitor, Ellman).
